Test results from ChEMBL document CHEMBL3997837, “Potent covalent inhibitors of bacterial urease identified by activity-reactivity profiling” (Bioorg Med Chem Lett, 2017).
Where a name gives a salt, the structure may show the parent alone. The source made the active and inactive calls. The calls are words filed in the database; no cut-off is given here.

Assays:
Sporosarcina pasteurii [1] = assay: Reversible inhibition of Sporosarcina pasteurii CCM 2056 urease assessed as reduction in ammonia production by measuring recovery of enzyme activity at 10 times IC50 preincubated for 60 mins followed by 100-fold dilution in to PBS containing urea as substrate by Berthelot colorimetric assay relative to control; parameters: Activity: scale not given: the % may be the effect or the level left
[2] = Inhibition of Sporosarcina pasteurii CCM 2056 urease assessed as reduction in ammonia production by measuring steady state enzyme-inhibitor complex using urea as substrate measured for 120 mins by phenol-hypochlorite method
Sporosarcina pasteurii [3] = assay: Competitive inhibition of Sporosarcina pasteurii CCM 2056 urease assessed as reduction in ammonia production preincubated with enzyme followed by addition of varying levels of urea as substrate measured for 120 mins by Lineweaver-Burk plot analysis
Sporosarcina pasteurii [4] = assay: Time-dependent Sporosarcina pasteurii CCM 2056 urease assessed as reduction in ammonia production using urea as substrate by phenol-hypochlorite method
[5] = Inhibition of Sporosarcina pasteurii CCM 2056 urease assessed as reduction in ammonia production using urea as substrate measured for 120 mins by phenol-hypochlorite method
[6] = Inhibition of Sporosarcina pasteurii CCM 2056 urease assessed as reduction in ammonia production by measuring initial state enzyme-inhibitor complex using urea as substrate measured for 120 mins by phenol-hypochlorite method
[7] = Glutathione reactivity in pH 7.4 PBS measured after 6 to 36 hrs in presence of 1.375 mmol GSH by DTNB reagent based spectrophotometric method
Procedure, shortened: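 Glutathione served as a model reactive-thiol compound. Unreacted GSH was quantified spectrophotometrically by a modified Ellman method, and reaction progress was followed over time up to 36 h.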

BALB/3T3 = assay: Cytotoxicity against mouse BALB/3T3 cells assessed as reduction in cell proliferation after 72 hrs by SRB assay; assay type: cell-based; conditions: balb/3t3, 72 h
Procedure, shortened: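 Mouse BALB/3T3 fibroblasts were scored by SRB assay, with cytotoxicity given as LC50 values.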

[8] = Inhibition of Proteus mirabilis 543 urease at pH 5.5 assessed as reduction in ammonia production using urea as substrate preincubated for 120 mins followed by substrate addition measured after 15 mins by NaOH-hypochlorite method; conditions: read-out: IC50
Procedure, shortened: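 Intact Proteus mirabilis cells were preincubated with inhibitors in PBS for 2 h, then tested at pH 5.5, matching urine acidity, with 5 mM urea. IC50 was determined.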

[9] = Inhibition of Proteus mirabilis 543 urease at pH 5.5 assessed as reduction in ammonia production using urea as substrate measured after 15 mins by NaOH-hypochlorite method; conditions: read-out: IC50
Procedure, shortened: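 Intact Proteus mirabilis cells were tested at pH 5.5, matching physiological urine, with 5 mM urea. Inhibitors were added without preincubation, and IC50 was determined.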

| Structure (SMILES) | Activity (Sporosarcina pasteurii [1]) [%] | Ki ([2]; read-out: Ki) [µM] | mode of inhibition (Sporosarcina pasteurii [3]) | TDI (Sporosarcina pasteurii [4]) | Ki ([5]; read-out: Ki) [µM] | Ki ([6]; read-out: Ki) [µM] | K [7] [M⁻¹ s⁻¹] | log K [7] | LC50 (BALB/3T3) [µM] | inhibition (Sporosarcina pasteurii [1]) | Ki [2] | Ki [5] | Ki [6] | IC50 [8] [µM] | IC50 [9] [µM] |
| --- | --- | --- | --- | --- | --- | --- | --- | --- | --- | --- | --- | --- | --- | --- | --- |
| CC(C)OC(=O)/C=C/C(=O)OC(C)C | 41.2 | 38.6 | Active | Active | 42.4 | 678 | – | – | – | – | – | – | – | – | – |
| C#CC(=O)OC | 41.5 | 50.5 | Active | Active | 46 | 804 | – | – | – | – | – | – | – | – | – |
| CCCCOC(=O)/C=C/C(=O)OCCCC | 45.1 | 66.7 | Active | Active | 53.7 | 847 | – | – | – | – | – | – | – | – | – |
| O=C1C=CCC1 | 15.3 | 0.232 | Active | Active | 0.291 | 11.2 | 0.487 | 1.5 | 86.5 | – | – | – | – | – | – |
| CC(=O)/C=C/C1=CC(=O)CCC1 | 38.8 | 21.3 | Active | Active | 21.2 | 205 | – | – | – | – | – | – | – | – | – |
| CCOC(=O)/C=C/C(=O)c1ccccc1 | 30.2 | 1.21 | Active | Active | 3.96 | 29.2 | 2.18 | 2.12 | 24.5 | – | – | – | – | – | – |
| O=C(O)/C=C/C1=CC(=O)CCC1 | 38.1 | 19.5 | Active | Active | 17.8 | 189 | – | – | – | – | – | – | – | – | – |
| Cc1ccc(/C=C/C(=O)O)cc1 | 39.9 | 32.2 | Active | Active | 34.2 | 633 | – | – | – | – | – | – | – | – | – |
| CC#CC(=O)OCC | 47.3 | 117 | Active | Active | 126 | 1270 | – | – | – | – | – | – | – | – | – |
| CCOC(=O)/C=C/c1ccc(C)cc1 | – | – | – | – | – | – | – | – | – | inactive | Not Active | Not Active | Not Active | – | – |
| CCOC(=O)/C=C/C(=O)OC(C)(C)C | 39.3 | 25.7 | Active | Active | 22.1 | 425 | – | – | – | – | – | – | – | – | – |
| COC(=O)/C=C(\CC(=O)OC)C(=O)OC | 31.5 | – | Active | Active | 5.21 | – | – | – | – | – | – | – | – | – | – |
| CC(=O)NO [ACETOHYDROXAMIC ACID] | 29.1 | – | – | – | 3.3 | – | – | – | – | – | – | – | – | 91.4 | 169 |
| O=C1C=C(/C=C/C(=O)c2ccccc2)CCC1 | 21.5 | 0.493 | Active | Active | 0.592 | 26.8 | – | – | – | – | – | – | – | – | – |
| CCC(C)OC(=O)/C=C/C(=O)OC(C)CC (stereo not given) | 46 | 59.2 | Active | Active | 64.2 | 907 | – | – | – | – | – | – | – | – | – |
| CCOC(=O)/C=C/C(=O)C(=O)OCC | 8.9 | 0.113 | Active | Active | 0.0928 | 32.8 | – | – | – | – | – | – | – | – | – |

| Structure (SMILES) | Activity (Sporosarcina pasteurii [1]) [%] | Ki ([2]; read-out: Ki) [µM] | mode of inhibition (Sporosarcina pasteurii [3]) | TDI (Sporosarcina pasteurii [4]) | Ki ([5]; read-out: Ki) [µM] | Ki ([6]; read-out: Ki) [µM] | K [7] [M⁻¹ s⁻¹] | log K [7] | LC50 (BALB/3T3) [µM] | inhibition (Sporosarcina pasteurii [1]) | Ki [2] | Ki [5] | Ki [6] | IC50 [8] [µM] | IC50 [9] [µM] |
| --- | --- | --- | --- | --- | --- | --- | --- | --- | --- | --- | --- | --- | --- | --- | --- |
| CCOC(=O)/C=C/C(=O)OCC | 34.3 | 12 | Active | Active | 11.1 | 21.7 | – | – | – | – | – | – | – | – | – |
| O=C(O)/C=C\C(=O)O [MALEIC ACID] | – | – | – | – | – | – | – | – | – | inactive | Not Active | Not Active | Not Active | – | – |
| CCOC(=O)C#Cc1ccccc1 | 44.7 | 47.1 | Active | Active | 52.3 | 814 | – | – | – | – | – | – | – | – | – |
| CCOC(=O)/C=C/c1ccc([N+](=O)[O-])cc1 | – | – | Active | – | – | – | – | – | – | inactive | Not Active | Not Active | Not Active | – | – |
| O=C(O)/C=C(\CC(=O)O)C(=O)O [ACONITIC ACID] | 33.8 | – | Active | Active | 6.13 | – | – | – | – | – | – | – | – | – | – |
| C=C=CC(=O)NCc1ccccc1 | – | – | – | – | – | – | – | – | – | inactive | Not Active | Not Active | Not Active | – | – |
| COC(=O)/C=C\C(=O)OC [DIMETHYL MALEATE] | – | – | – | – | – | – | – | – | – | inactive | Not Active | Not Active | Not Active | – | – |
| CCOC(=O)C#CC(=O)OCC | 8.8 | 0.00744 | Active | Active | 0.0102 | 0.852 | – | – | – | – | – | – | – | – | – |
| C=C=CC(=O)OCC | 29.1 | 2.27 | Active | Active | 2.52 | 162 | – | – | – | – | – | – | – | – | – |
| COC(=O)/C=C/C1=CC(=O)CCC1 | 23.6 | 0.766 | Active | Active | 0.694 | 46.5 | 0.0703 | 0.63 | – | – | – | – | – | – | – |
| CC#CC(=O)O | 47.4 | 97.5 | Active | Active | 109 | 1130 | – | – | – | – | – | – | – | – | – |
| CCOC(=O)/C=C/C(=O)O [ETHYL FUMARATE] | 45.6 | 59.1 | Active | Active | 52.4 | 888 | – | – | – | – | – | – | – | – | – |
| C#CC(=O)O [PROPIOLIC ACID] | 40.9 | 43.5 | Active | Active | 44.4 | 729 | – | – | – | – | – | – | – | – | – |
| O=C(O)C#Cc1ccccc1 | 39.2 | 40.3 | Active | Active | 37.1 | 584 | – | – | – | – | – | – | – | – | – |
| N#C/C=C/C1=CC(=O)CCC1 | 27.2 | 0.931 | Active | Active | 0.784 | 55.1 | – | – | – | – | – | – | – | – | – |
| O=C(O)/C=C/c1ccc([N+](=O)[O-])cc1 | 35.8 | 15.7 | Active | Active | 11.9 | 323 | – | – | – | – | – | – | – | – | – |
